{"source": "paper PMC7218920", "about": "(Science translational medicine, 2019)", "key": {"[1]": {"test_system": "soluble GC", "assay": "HEK-293 cells expressing cGMP-sensor alone", "assay_type": "cell-based, human", "how_it_was_run": "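HEK-293 cells carrying the GloSensor cGMP luciferase reporter (pGS-40F), either transiently transfected or as a stable control line, with no NPR1. Luminescence from GloSensor reagent was read in real time after media, SNP (333 μM; a soluble GC activator) or hNPPA, hNPPB or NPPC (10 nM each). The stable line also received SNP and peptide concentration series. Transient time courses were run in triplicate.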"}, "[2]": {"target": "T1, hNPR1 (Homo sapiens, UniProt P16066)", "T1 sequence (P16066 33-1061)": "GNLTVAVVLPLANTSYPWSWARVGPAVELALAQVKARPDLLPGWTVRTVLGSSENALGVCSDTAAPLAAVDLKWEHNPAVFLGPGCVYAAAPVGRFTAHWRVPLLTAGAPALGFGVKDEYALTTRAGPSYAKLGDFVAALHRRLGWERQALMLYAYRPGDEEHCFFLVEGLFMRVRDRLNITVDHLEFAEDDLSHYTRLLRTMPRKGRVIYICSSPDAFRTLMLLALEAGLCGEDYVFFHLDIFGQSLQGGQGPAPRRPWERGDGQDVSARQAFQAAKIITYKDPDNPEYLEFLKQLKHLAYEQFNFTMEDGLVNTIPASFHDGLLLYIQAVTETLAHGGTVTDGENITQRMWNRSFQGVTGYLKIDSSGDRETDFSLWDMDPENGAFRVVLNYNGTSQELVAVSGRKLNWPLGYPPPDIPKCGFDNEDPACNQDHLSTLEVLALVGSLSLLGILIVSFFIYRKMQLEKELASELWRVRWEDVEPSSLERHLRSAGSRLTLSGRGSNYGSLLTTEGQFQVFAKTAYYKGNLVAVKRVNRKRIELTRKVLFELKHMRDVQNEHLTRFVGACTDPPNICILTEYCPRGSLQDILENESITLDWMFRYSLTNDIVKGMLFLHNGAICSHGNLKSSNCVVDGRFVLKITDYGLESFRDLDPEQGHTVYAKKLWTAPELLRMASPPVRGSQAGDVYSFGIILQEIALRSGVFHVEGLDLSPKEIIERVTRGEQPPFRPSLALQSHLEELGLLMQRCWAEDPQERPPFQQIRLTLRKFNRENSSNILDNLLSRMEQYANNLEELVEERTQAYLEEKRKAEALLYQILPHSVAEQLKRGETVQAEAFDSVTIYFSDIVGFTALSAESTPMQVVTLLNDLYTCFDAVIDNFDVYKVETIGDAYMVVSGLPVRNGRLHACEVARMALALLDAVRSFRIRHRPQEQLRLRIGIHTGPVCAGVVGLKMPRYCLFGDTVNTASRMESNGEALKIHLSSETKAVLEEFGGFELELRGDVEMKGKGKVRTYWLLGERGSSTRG", "assay": "HEK-hNPR1-cGMP-sensor cells, qHTS cell-based assay", "conditions": "stable cell-line", "how_it_was_run": "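A stable HEK-293 line expressing hNPR1 plus the GloSensor cGMP reporter (pGS-40F) was stimulated with hNPPA, hNPPB or NPPC for time courses (10 nM each) and concentration-response. For qHTS, luminescence was read before and 30 min after agonist addition. Compounds were screened at six log concentrations and confirmed at 8 concentrations. Counter-screens covered luciferase interference, cytotoxicity and SNP-stimulated cGMP-sensor-only cells.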"}}, "data": [{"substance": "hNPPB: human natriuretic polypeptide b, NPR1 agonist", "values": [{"measurement": "response of stable cGMP-reporter cells", "setting": "[1]; stable cGMP-sensor control cell-line", "result": "lacked responses"}, {"measurement": "luciferase activity / cGMP in cGMP reporter cells", "setting": "[1]; transient cGMP-sensor, SNP 333 μM, peptides 10 nM", "result": "did not increase cGMP"}, {"measurement": "response of hNPR1-cGMP-reporter cells", "setting": "[2]", "result": "with appropriate potencies"}]}]}
